ChEMBL document CHEMBL1157809, “Bioactive norditerpenoids from the soft coral Sinularia gyrosa” (Bioorg Med Chem, 2010)
Values after ≈ are worked out from the molar mass of the structure shown. Active and inactive are the calls of the source. No cut-off for these calls is given here.

What was measured:
Human betaherpesvirus 5 = assay: Antiviral activity against HCMV infected in HEL cells assessed as inhibition of virus-induced cytopathic effect after 7 days; type: functional, organism-based; conditions: Human betaherpesvirus 5, HEL, 168 h; for EC50: read-out: ED50 (the source's name)
Summary of the method: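 Confluent human embryonic lung (HEL) cells preincubated 1 h with or without various compound concentrations, then infected with HCMV at 1000 pfu per well. IC50 taken as concentration reducing virus-induced cytopathic effect by 50% after seven days versus untreated control.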

HT-29 = assay: Cytotoxicity against human HT-29 cells by MTT assay; type: functional; conditions: read-out: ED50 (the source's name)
Summary of the method: (§1)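 Modified MTT colorimetric assay on P-388 mouse lymphocytic leukemia, HT-29 and A549 tumor cells; read-out ED50. Mithramycin as positive control.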

P388 = assay: Cytotoxicity against mouse P388 cells by MTT assay; type: functional; conditions: read-out: ED50 (the source's name); summary of the method: as §1
A549 = assay: Cytotoxicity against human A549 cells by MTT assay; type: functional; conditions: read-out: ED50 (the source's name); summary of the method: as §1
RAW264.7 [1] = assay: Antiinflammatory activity in mouse RAW264.7 cells assessed as inhibition of LPS-induced iNOS expression at 10 uM by immunoblot analysis
RAW264.7 [2] = assay: Antiinflammatory activity in mouse RAW264.7 cells assessed as inhibition of LPS-induced COX2 expression at 10 uM by immunoblot analysis; type: functional
Summary of the method: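 Murine RAW 264.7 macrophages cultured in DMEM with 10% heat-inactivated FBS at 37 °C, 5% CO2. Cells were stimulated with LPS with or without compound. COX-2 protein was measured by immunoblot, with β-actin as housekeeping reference, and expressed as % of LPS-stimulated control cells. Statistics: one-way ANOVA, Student–Newman–Keuls post hoc test, P<0.05.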

Row | SMILES | EC50 (Human betaherpesvirus 5) [µg/mL] | EC50 (HT-29) [µg/mL] | EC50 (P388) [µg/mL] | EC50 (A549) [µg/mL] | inhibition at 10 µM (RAW264.7 [1]) [%] | Activity (RAW264.7 [2]) | IC50 (Human betaherpesvirus 5) [µg/mL]
1 | C=C(C)[C@@H]1CC(=O)[C@H]2[C@H](C1)[C@@H]1C(=O)O[C@@H]3C[C@@]4(C)O[C@@H]2C(=O)[C@@H]4[C@H]13 | > 50 | > 20 | > 20 | > 20 | – | – | –
2 | O=C(/C=C/c1ccc(O)c(O)c1)OCCc1ccccc1 [CAFFEIC ACID PHENETHYL ESTER] | – | – | – | – | 1.5 | – | –
3 | C=C(C)[C@@H]1CC(=O)CC2=C(C1)[C@@H]1C(=O)O[C@@H]3C[C@](C)(O)[C@H](C2=O)[C@H]13 [SCABROLIDE A] | > 50 | > 20 | > 20 | > 20 | – | – | –
4 | C=C(C)[C@H]1CCC2=C[C@@H](C[C@@]3(C)CC(=O)[C@@H](CC(=O)C1)O3)OC2=O | > 50 | > 20 | > 20 | > 20 | – | – | –
5 | C=C(C)[C@@H]1CC(=O)C[C@]23O[C@]4(C)C[C@H]5OC(=O)[C@H]([C@H]5[C@H]4C2=O)[C@H]3C1 | > 50 | > 20 | > 20 | > 20 | – | – | –
6 | C=C(C)[C@@H]1CC(=O)C[C@H]2O[C@](C)(CC2=O)C[C@@H](O)[C@@H]2O[C@]2(C(=O)OC)[C@@H](O)C1 [GYROSANIN A] | > 50 | > 20 | 3.6 (≈ 9.08 µM) | > 20 | 66.9 | inactive | –
7 | C=C(C)[C@H]1C/C=C(/C(=O)OC)CC(=O)C[C@@]2(C)CC(=O)[C@H](CC(=O)C1)O2 | > 50 | > 20 | > 20 | > 20 | – | – | –
8 | C=C(C)[C@@H]1CC(=O)C[C@H]2O[C@](C)(CC2=O)C[C@H]2OC(=O)[C@@]3(O[C@H]23)[C@@H](O)C1 | > 50 | > 20 | > 20 | > 20 | 56.3 | inactive | –
9 | C=C(C)[C@H]1C/C=C2/C(=O)O[C@H](C[C@@]3(C)CC(=O)[C@H](CC(=O)C1)O3)[C@H]2O | > 50 | > 20 | > 20 | > 20 | 17.4 | inactive | –
10 | C=C(C)[C@H]1CCC2=C[C@@H](C[C@@]3(C)CC(=O)[C@H](CC(=O)C1)O3)OC2=O | > 50 | > 20 | > 20 | > 20 | – | – | –
11 | CO[C@H](C(=O)[C@@H](O)[C@@H](C)O)[C@@H]1Cc2cc3cc(O[C@H]4C[C@@H](O[C@@H]5C[C@@H](O)[C@H](O)[C@@H](C)O5)[C@H](O)[C@@H](C)O4)c(C)c(O)c3c(O)c2C(=O)[C@H]1O[C@H]1C[C@@H](O[C@@H]2C[C@@H](O)[C@@H](O[C@@H]3C[C@](C)(O)[C@H](O)[C@@H](C)O3)[C@@H](C)O2)[C@H](O)[C@@H](C)O1 [PLICAMYCIN] | – | 0.08 (≈ 0.0737 µM) | 0.06 (≈ 0.0553 µM) | 0.07 (≈ 0.0645 µM) | – | – | –
12 | C=C(C)[C@@H]1CC(=O)CC2=C(C1)[C@@H]1C(=O)O[C@@H]3CC(C)=C(C2=O)[C@H]13 [YONAROLIDE] | > 50 | > 20 | > 20 | > 20 | – | – | –
13 | C=C(C)[C@H]1CC[C@]23O[C@H]2[C@@H](C[C@@]2(C)CC(=O)[C@@H](CC(=O)C1)O2)OC3=O | > 50 | > 20 | > 20 | > 20 | 47.2 | inactive | –
14 | C=C(C)[C@H]1C/C=C2/C(=O)O[C@H](C[C@@]3(C)CC(=O)[C@@H](CC(=O)C1)O3)[C@H]2O | – | > 20 | > 20 | > 20 | 10.2 | inactive | 1.9 (≈ 5.45 µM)
15 | C=C(C)[C@@H]1CC(=O)C[C@@H]2O[C@](C)(CC2=O)C[C@@H]2C=C(C(=O)O2)[C@@H](O)C1 [GYROSANOLIDE F] | > 50 | > 20 | > 20 | > 20 | – | – | –
16 | C=C(C)[C@H]1C/C=C2/C(=O)O[C@H](C/C(C)=C\C(=O)[C@@H](O)CC(=O)C1)[C@H]2O [GYROSANOLIDE B] | > 50 | > 20 | > 20 | > 20 | 18.6 | inactive | –
17 | C=C(C)[C@H]1C/C=C2/C(=O)O[C@H](C/C(C)=C/C(=O)[C@@H](O)CC(=O)C1)[C@H]2O [GYROSANOLIDE A] | > 50 | > 20 | > 20 | > 20 | 55.2 | inactive | –
18 | C=C(C)[C@H]1CCC2=C[C@@H](C/C(C)=C/C(=O)[C@H](O)CC(=O)C1)OC2=O [GYROSANOLIDE D] | > 50 | > 20 | > 20 | > 20 | – | – | –
19 | C=C(C)[C@H]1CCC2=C[C@H](C[C@@]3(C)CC(=O)[C@@H](CC(=O)C1)O3)OC2=O [GYROSANOLIDE E] | > 50 | > 20 | > 20 | > 20 | – | – | –
20 | C=C(C)[C@H]1C/C=C2/C(=O)O[C@H](C/C(C)=C/C(=O)[C@H](OC)CC(=O)C1)[C@H]2O [GYROSANOLIDE C] | > 50 | > 20 | > 20 | > 20 | 10.6 | inactive | –
